Data: ChEMBL document CHEMBL1177842, “New 6-amino-[1,2,4]triazolo[3,4-b][1,3,4]thiadiazines and [1,2,4]triazolo[3,4-b] [1,3,4]thiadiazin-6-ones: synthesis, characterization and antibacterial activity evaluation” (2010)
Values after ≈ are worked out from the molar mass of the structure shown. Active and inactive are the calls of the source. The calls are words filed in the database; no cut-off is given here.

Experiments:
Format in all cases: functional
Acinetobacter baumannii = assay: Antibacterial activity against Acinetobacter baumannii ATCC 19606 after 24 hrs by broth microdilution technique
Procedure, shortened: (§1)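 MIC by broth microdilution following NCCLS recommendations. Strains were grown in Mueller-Hinton broth and the inoculum was 5 × 10^5 cfu in 1 mL. Compounds were dissolved in DMSO and serially diluted in tubes to final concentrations of 1024 down to 2 µg/mL. 24 h old inoculum was added. After 35 °C for 24 h, the MIC was the lowest concentration inhibiting visible growth. Tetracycline and ampicillin served as standards.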

Citrobacter freundii = assay: Antibacterial activity against Citrobacter freundii […] after 24 hrs by broth microdilution technique; procedure, shortened: as §1
Enterobacter cloacae = assay: Antibacterial activity against Enterobacter cloacae ATCC 49141 after 24 hrs by broth microdilution technique; procedure, shortened: as §1
Escherichia coli = assay: Antibacterial activity against Escherichia coli ATCC 25922 after 24 hrs by broth microdilution technique; conditions: ATCC 25922, 24 h; procedure, shortened: as §1
Pseudomonas aeruginosa = assay: Antibacterial activity against Pseudomonas aeruginosa ATCC 9027 after 24 hrs by broth microdilution technique; procedure, shortened: as §1
Enterococcus faecalis = assay: Antibacterial activity against Enterococcus faecalis ATCC 29212 after 24 hrs by broth microdilution technique; conditions: ATCC 29212, 24 h; procedure, shortened: as §1
Staphylococcus aureus = assay: Antibacterial activity against Staphylococcus aureus ATCC 25923 after 24 hrs by broth microdilution technique; conditions: ATCC 25923, 24 h; procedure, shortened: as §1
[1] = test system: Staphylococcus epidermidis; assay: Antibacterial activity against Staphylococcus epidermidis ATCC 14990 after 24 hrs by broth microdilution technique; conditions: ATCC 14990, 24 h; procedure, shortened: as §1
Bacillus cereus = assay: Antibacterial activity against Bacillus cereus ATCC 13061 after 24 hrs by broth microdilution technique; procedure, shortened: as §1

Row | SMILES | MIC (Acinetobacter baumannii; ATCC 19606, 24 h) [µg/mL] | MIC (Citrobacter freundii) [µg/mL] | MIC (Enterobacter cloacae; ATCC 49141, 24 h) [µg/mL] | MIC (Escherichia coli) [µg/mL] | MIC (Pseudomonas aeruginosa; ATCC 9027, 24 h) [µg/mL] | MIC (Enterococcus faecalis) [µg/mL] | MIC (Staphylococcus aureus) [µg/mL] | MIC [1] [µg/mL] | MIC (Bacillus cereus; ATCC 13061, 24 h) [µg/mL] | MIC (Acinetobacter baumannii) | MIC (Pseudomonas aeruginosa) | MIC (Bacillus cereus) | MIC (Enterobacter cloacae)
1 | Nn1c(SCC(=O)O)nnc1-c1ccc(S(=O)(=O)c2ccccc2)cc1 | 1020 (≈ 2620 µM) | 512 (≈ 1310 µM) | 1020 (≈ 2620 µM) | 64 (≈ 164 µM) | 256 (≈ 656 µM) | 512 (≈ 1310 µM) | 256 (≈ 656 µM) | 128 (≈ 328 µM) | 1020 (≈ 2620 µM) |  |  |  | 
2 | O=S(=O)(c1ccc(Br)cc1)c1ccc(-c2nnc3n2N=C(Nc2ccccc2)CS3)cc1 | 512 (≈ 973 µM) | 512 (≈ 973 µM) | 512 (≈ 973 µM) | 256 (≈ 486 µM) | 256 (≈ 486 µM) | 1020 (≈ 1950 µM) | 1020 (≈ 1950 µM) | 1020 (≈ 1950 µM) | 512 (≈ 973 µM) |  |  |  | 
3 | O=C1CSc2nnc(-c3ccc(S(=O)(=O)c4ccc(Br)cc4)cc3)n2N1 | 256 (≈ 567 µM) | 512 (≈ 1130 µM) | 512 (≈ 1130 µM) | 128 (≈ 284 µM) | 128 (≈ 284 µM) | 1020 (≈ 2270 µM) | 1020 (≈ 2270 µM) | 1020 (≈ 2270 µM) | 1020 (≈ 2270 µM) |  |  |  | 
4 | Nn1c(SCC(=O)Nc2ccccc2)nnc1-c1ccc(S(=O)(=O)c2ccc(Cl)cc2)cc1 | 1020 (≈ 2050 µM) | 512 (≈ 1020 µM) | 512 (≈ 1020 µM) | 128 (≈ 256 µM) | 32 (≈ 64 µM) | 1020 (≈ 2050 µM) | 128 (≈ 256 µM) | 256 (≈ 512 µM) | 1020 (≈ 2050 µM) |  |  |  | 
5 | Nn1c(SCC(=O)Nc2ccccc2)nnc1-c1ccc(S(=O)(=O)c2ccc(Br)cc2)cc1 | 1020 (≈ 1880 µM) | 1020 (≈ 1880 µM) | 256 (≈ 470 µM) | 256 (≈ 470 µM) | 128 (≈ 235 µM) | 1020 (≈ 1880 µM) | 64 (≈ 118 µM) | 256 (≈ 470 µM) | 512 (≈ 940 µM) |  |  |  | 
6 | Nn1c(S)nnc1-c1ccc(S(=O)(=O)c2ccc(Br)cc2)cc1 | 128 (≈ 311 µM) | 512 (≈ 1240 µM) | 512 (≈ 1240 µM) | 1020 (≈ 2490 µM) | 512 (≈ 1240 µM) | 1020 (≈ 2490 µM) | 512 (≈ 1240 µM) | 512 (≈ 1240 µM) | 1020 (≈ 2490 µM) |  |  |  | 
7 | CCOC(=O)C1Sc2nnc(-c3ccc(S(=O)(=O)c4ccc(Cl)cc4)cc3)n2NC1=O (configuration not stated) | 1020 (≈ 2140 µM) | 512 (≈ 1070 µM) | 512 (≈ 1070 µM) | 512 (≈ 1070 µM) | 128 (≈ 267 µM) | 1020 (≈ 2140 µM) | 1020 (≈ 2140 µM) | 1020 (≈ 2140 µM) | 1020 (≈ 2140 µM) |  |  |  | 
8 | O=C1CSc2nnc(-c3ccc(S(=O)(=O)c4ccccc4)cc3)n2N1 | 256 (≈ 687 µM) | 512 (≈ 1370 µM) | 512 (≈ 1370 µM) | 128 (≈ 344 µM) | 128 (≈ 344 µM) | 1020 (≈ 2750 µM) | 512 (≈ 1370 µM) | 32 (≈ 85.9 µM) | 1020 (≈ 2750 µM) |  |  |  | 
9 | Nn1c(-c2ccc(S(=O)(=O)c3ccc(Cl)cc3)cc2)n[nH]c1=S | 128 (≈ 349 µM) | 512 (≈ 1400 µM) | 512 (≈ 1400 µM) | 1020 (≈ 2790 µM) | 128 (≈ 349 µM) | 1020 (≈ 2790 µM) | 512 (≈ 1400 µM) | 512 (≈ 1400 µM) | 1020 (≈ 2790 µM) |  |  |  | 
10 | CN(C)[C@@H]1C(O)=C(C(N)=O)C(=O)[C@@]2(O)C(O)=C3C(=O)c4c(O)cccc4[C@@](C)(O)[C@H]3C[C@@H]12 [TETRACYCLINE] | 2 (≈ 4.5 µM) | 2 (≈ 4.5 µM) |  | 2 (≈ 4.5 µM) | 16 (≈ 36 µM) | 32 (≈ 72 µM) | < 2 | 32 (≈ 72 µM) | < 2 |  |  |  | inactive

More lines, main results first:

Row | MIC (Acinetobacter baumannii; ATCC 19606, 24 h) [µg/mL] | MIC (Citrobacter freundii) [µg/mL] | MIC (Enterobacter cloacae; ATCC 49141, 24 h) [µg/mL] | MIC (Escherichia coli) [µg/mL] | MIC (Pseudomonas aeruginosa; ATCC 9027, 24 h) [µg/mL] | MIC (Enterococcus faecalis) [µg/mL] | MIC (Staphylococcus aureus) [µg/mL] | MIC [1] [µg/mL] | MIC (Bacillus cereus; ATCC 13061, 24 h) [µg/mL] | MIC (Acinetobacter baumannii) | MIC (Pseudomonas aeruginosa) | MIC (Bacillus cereus) | SMILES | MIC (Enterobacter cloacae)
11 | 1020 (≈ 2180 µM) | 512 (≈ 1090 µM) | 1020 (≈ 2180 µM) | 64 (≈ 136 µM) | 256 (≈ 545 µM) | 512 (≈ 1090 µM) | 512 (≈ 1090 µM) | 512 (≈ 1090 µM) | 1020 (≈ 2180 µM) |  |  |  | Nn1c(SCC(=O)O)nnc1-c1ccc(S(=O)(=O)c2ccc(Br)cc2)cc1 | 
12 | 1020 (≈ 2410 µM) | 512 (≈ 1210 µM) | 1020 (≈ 2410 µM) | 64 (≈ 151 µM) | 256 (≈ 603 µM) | 256 (≈ 603 µM) | 128 (≈ 301 µM) | 256 (≈ 603 µM) | 1020 (≈ 2410 µM) |  |  |  | Nn1c(SCC(=O)O)nnc1-c1ccc(S(=O)(=O)c2ccc(Cl)cc2)cc1 | 
13 | 512 (≈ 1540 µM) | 512 (≈ 1540 µM) | 512 (≈ 1540 µM) | 512 (≈ 1540 µM) | 512 (≈ 1540 µM) | 1020 (≈ 3080 µM) | 512 (≈ 1540 µM) | 128 (≈ 385 µM) | 1020 (≈ 3080 µM) |  |  |  | Nn1c(-c2ccc(S(=O)(=O)c3ccccc3)cc2)n[nH]c1=S | 
14 | 1020 (≈ 2200 µM) | 512 (≈ 1100 µM) | 512 (≈ 1100 µM) | 512 (≈ 1100 µM) | 64 (≈ 138 µM) | 1020 (≈ 2200 µM) | 64 (≈ 138 µM) | 512 (≈ 1100 µM) | 1020 (≈ 2200 µM) |  |  |  | O=c1[nH]n2c(-c3ccc(S(=O)(=O)c4ccc(Br)cc4)cc3)nnc2sc1=O | 
15 | 256 (≈ 629 µM) | 512 (≈ 1260 µM) | 512 (≈ 1260 µM) | 128 (≈ 315 µM) | 128 (≈ 315 µM) | 512 (≈ 1260 µM) | 256 (≈ 629 µM) | 256 (≈ 629 µM) | 1020 (≈ 2520 µM) |  |  |  | O=C1CSc2nnc(-c3ccc(S(=O)(=O)c4ccc(Cl)cc4)cc3)n2N1 | 
16 |  | 2 (≈ 5.72 µM) |  |  |  | < 2 | < 2 | < 2 |  | inactive | inactive | inactive | CC1(C)S[C@@H]2[C@H](NC(=O)[C@H](N)c3ccccc3)C(=O)N2[C@H]1C(=O)O [AMPICILLIN] | inactive
17 | 512 (≈ 1060 µM) | 128 (≈ 266 µM) | 1020 (≈ 2120 µM) | 128 (≈ 266 µM) | 64 (≈ 133 µM) | 1020 (≈ 2120 µM) | 256 (≈ 531 µM) | 1020 (≈ 2120 µM) | 1020 (≈ 2120 µM) |  |  |  | O=S(=O)(c1ccc(Cl)cc1)c1ccc(-c2nnc3n2N=C(Nc2ccccc2)CS3)cc1 | 
